For one test, the system named is MDA-MB-231. In words: Cytotoxicity against human MDA-MB-231 cells at 10 ug/ml after 4 hrs by MTT assay. The test is classed as functional. A digest of the protocol: (§1)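 MTT assay in 96-well plates, 10^4 cells per well, attached overnight. Cells were exposed to compound diluted in medium from 10 mg/mL DMSO stocks (vehicle control 0.2% DMSO) at 37 °C, 5% CO2, for 4 h, then changed to fresh DMEM. MTT (0.5 mg/mL) was added for 3 h at 37 °C in the dark. Formazan was dissolved in DMSO and read at 540 nm; results given as inhibitory rate.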
(Formazan colour is commonly taken as a measure of viable cells.)

The test system of a further test is HeLa. Put plainly: Cytotoxicity against human HeLa cells at 10 ug/ml after 4 hrs by MTT assay. The test is classed as functional, cell-based. In outline:
as §1

Each structure is given as a SMILES string. Activity calls are given as the source filed them. No cut-off for these calls is given here.

This passage reports Activity results from ChEMBL document CHEMBL1151954, “Photinides A-F, cytotoxic benzofuranone-derived gamma-lactones from the plant endophytic fungus Pestalotiopsis photiniae” (2009).

As to `COc1cccc2c1C(=O)[C@]1(O2)O[C@@]1(CO)[C@@H]1OC(=O)C[C@H]1C`, the Activity in the test on MDA-MB-231 was found to be 24.6%. Further, the outcome in the test with HeLa was inactive.

The compound `C[C@@H]1CC(=O)O[C@H]1/C(CO)=C1/Oc2cccc(O)c2C1=O` [PHOTINIDE D] gave an Activity in the test with MDA-MB-231 of 24.4%. The outcome with HeLa was inactive.

`COc1cccc2c1C(=O)/C(=C(/CO)[C@@H]1OC(=O)C[C@H]1C)O2` [PHOTINIDE B]: the Activity in the test on MDA-MB-231 was 24.2%. Further, the outcome with HeLa was inactive.

Take `COc1cccc2c1C(=O)[C@@]1(O2)O[C@]1(CO)[C@@H]1OC(=O)C[C@H]1C`: the result with MDA-MB-231 was Active. In the test on HeLa, the result was inactive.

Consider `C[C@@H]1CC(=O)O[C@H]1/C(CO)=C1\Oc2cccc(O)c2C1=O` [PHOTINIDE C], for which the Activity with MDA-MB-231 is 23.1%. Further, in the test with HeLa, the outcome was inactive.

In the test on MDA-MB-231, `COc1cccc2c1C(=O)/C(=C(\CO)[C@@H]1OC(=O)C[C@H]1C)O2` [PHOTINIDE A] gave an Activity of 24.4%. For the same compound, the outcome with HeLa was inactive.
